Sampled rows, rich in hits. Any-hit rate of the full collection: about 4.1%.
KCNQ1 pot: human KCNQ1 channel potentiation or activation; CHO-K1 KCNQ1, thallium flux FluxOR fluorescence; active compounds read high; P51787; actives 0.35% (n = 310,000); B-score at 10 µM;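 active means fluorescence ratio B-score, a plate-corrected score, at least three library SD, with initial intensity B-score within 5 SD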
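Material: CHO-K1 cells stably expressing KCNQ1. Medium: assay buffer for compound exposure, DMSO matched across wells. Reagent: K+/Tl+ depolarizing stimulus. Compound dosing: single-concentration screen. Times: 37 °C overnight plating, 90-min dark dye load, 20-min compound pretreatment. Technique: FluxOR Tl+ flux fluorescence.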
KCNK3 block: human KCNK3 channel inhibition, primary screen; AID 602410; CHO-KCNK3 thallium flux, FluxOR fluorescence; active compounds read low; actives 0.84% (n = 340,000); O14649; B-score at 10 µM;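 active means B-score under library mean minus 4 SD, starting fluorescence ratio at most library mean plus 5 SD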;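 further: more negative B-score means stronger inhibition of thallium flux through KCNK3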
KCNK9 inh: human KCNK9 channel inhibition; Q9NPC2; HEK293 KCNK9, FluxOR thallium flux fluorescence; active compounds read low; B-score at 10 µM; actives 1.2% (n = 310,000);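 active means ratio B-score over 3 SD below the library mean, with starting fluorescence within 5 SD of its mean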;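 further: negative B-score means less thallium flux so channel inhibition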
KCNQ1 inh: blocks the human KCNQ1 potassium channel; P51787; CHO-K1 KCNQ1, FluxOR thallium flux fluorescence; active compounds read high; B-score at 10 µM; actives 1.3% (n = 310,000); AID 2642;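 active means compounds whose thallium flux B-score, printed positive for inhibition, exceeds three library SD while starting fluorescence stays within three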;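 further: channel opened by potassium depolarization with thallium stimulus after 20 min compound exposure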
KCC2 mod: KCC2 (human) Cl- transport modulation; KCC2 cells, thallium flux FluoZin-2 fluorescence; AID 1456; Q9H2X9; actives 2.2% (n = 190,000); B-score of Tl+ flux slope (higher = more flux/activation; lower = inhibition) at 10 µM;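 active means thallium flux slope and its plate-corrected score both differing from the plate sample mean at a set confidence after two filtering rounds, in either direction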;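 further: slope of fluorescence scaled to starting intensity during 10 to 20 s after thallium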
Target sequence (Q9H2X9 whole entry, looked up): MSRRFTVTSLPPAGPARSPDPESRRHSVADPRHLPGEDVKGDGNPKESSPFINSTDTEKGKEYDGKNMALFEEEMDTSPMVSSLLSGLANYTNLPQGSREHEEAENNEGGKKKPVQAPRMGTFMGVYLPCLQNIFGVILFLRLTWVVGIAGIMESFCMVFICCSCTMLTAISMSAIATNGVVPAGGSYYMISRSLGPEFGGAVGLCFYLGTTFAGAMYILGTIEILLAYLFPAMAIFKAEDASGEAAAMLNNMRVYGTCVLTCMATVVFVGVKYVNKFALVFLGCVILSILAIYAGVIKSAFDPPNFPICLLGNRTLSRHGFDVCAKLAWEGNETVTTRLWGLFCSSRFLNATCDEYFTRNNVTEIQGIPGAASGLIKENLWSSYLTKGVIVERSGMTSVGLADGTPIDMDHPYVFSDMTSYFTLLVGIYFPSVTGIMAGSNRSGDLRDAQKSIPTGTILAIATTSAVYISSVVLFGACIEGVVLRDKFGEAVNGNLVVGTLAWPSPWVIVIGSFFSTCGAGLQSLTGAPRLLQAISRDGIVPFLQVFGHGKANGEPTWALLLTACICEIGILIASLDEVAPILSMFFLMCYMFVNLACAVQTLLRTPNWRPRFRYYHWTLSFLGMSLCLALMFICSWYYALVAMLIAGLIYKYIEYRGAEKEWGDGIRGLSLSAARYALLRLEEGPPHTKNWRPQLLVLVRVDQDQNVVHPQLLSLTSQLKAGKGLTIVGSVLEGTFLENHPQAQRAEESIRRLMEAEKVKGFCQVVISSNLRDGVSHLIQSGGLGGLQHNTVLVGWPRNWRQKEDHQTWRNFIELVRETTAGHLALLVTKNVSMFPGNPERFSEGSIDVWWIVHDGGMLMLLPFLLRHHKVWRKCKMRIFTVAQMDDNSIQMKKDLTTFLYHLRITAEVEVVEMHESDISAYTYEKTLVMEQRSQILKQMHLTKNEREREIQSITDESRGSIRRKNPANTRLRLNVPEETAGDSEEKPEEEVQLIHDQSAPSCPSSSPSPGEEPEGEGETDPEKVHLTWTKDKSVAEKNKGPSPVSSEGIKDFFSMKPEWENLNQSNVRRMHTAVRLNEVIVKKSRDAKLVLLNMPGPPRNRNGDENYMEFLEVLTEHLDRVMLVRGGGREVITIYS
hERG rescue: shields human hERG channel from block by proarrhythmic agents | CHO-hERG, FluxOR thallium flux, dofetilide IC70 present | actives 0.51% (n = 310,000) | activation (rescue from dofetilide block), less the hit threshold, % at 10 µM;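 active means activation above the mean of controls blocked by dofetilide plus 5 SD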;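 further: thallium influx through hERG after potassium depolarization seen as dye fluorescence rise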
KCC2 sec1: confirmation of human KCC2 transport modulators; shares compounds with KCC2 mod; HEK293-KCC2, thallium flux, FluoZin2 fluorescence; active compounds read high; normalised thallium flux (F/F0 slope) at 10 µM; actives 15% (n = 3,700);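 active means thallium flux slope above the same plate's solvent-only control mean plus 3 SD; inconclusive means the two replicate wells disagree; inactive means no significant difference from solvent-only control wells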
KCC2 bumet counter: bumetanide-insensitive thallium flux in KCC2 cells with ouabain, counter-screen. shares compounds with KCC2 mod. HEK293-KCC2 + bumetanide/ouabain, thallium flux FluoZin2; active compounds read high. normalized thallium flux at 10 µM. actives 49% (n = 3,700). AID 1714;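 active means thallium entry rate above the same plate's blocked-transporter control wells by more than 3 SD; inconclusive means the two repeat wells disagree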;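 further: raw slope of fluorescence over initial fluorescence between 10 and 20 s after thallium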
KCC2 sec2: confirmation of human KCC2 transport modulators; shares compounds with KCC2 mod; HEK293-KCC2, thallium flux FluoZin2 fluorescence; actives lie on both sides; F/F0 rise rate, 10–20 s post-thallium; normalized thallium flux at 10 µM; actives 23% (n = 3,700);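 active means thallium flux slope more than 3 SD above or below the plate's solvent-only control mean, mostly below; inconclusive means the two repeat wells disagreed; inactive means no significant shift from solvent-only controls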;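 further: raw slope with 0.1% DMSO as baseline and bumetanide as block control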
HEK counter1: acts in parental HEK cells, KCC2 counter-screen. shares compounds with KCC2 mod. HEK293 parental cells, thallium flux FluoZin2, ouabain; baseline-ratio fluorescence slope, 10–20 s after thallium. thallium flux rate (normalised fluorescence) at 10 µM. actives 46% (n = 3,700);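 active means thallium flux rate significantly above the same plate's solvent-only control wells, beyond their mean plus 3 SD; inconclusive means the two replicate wells gave conflicting results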
KCC2 retest ouab: confirmation of human KCC2 modulators with ouabain; shares compounds with KCC2 mod; HEK293-KCC2, thallium flux FluoZin2 fluorescence; bidirectional: low = inhibitor, high = activator; raw Tl+ flux slope (below DMSO = inhibition, above = activation) at 10 µM; actives 48% (n = 3,700);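 active means thallium flux slope beyond 3 SD from same-plate DMSO control mean in most replicates, usually higher, sometimes lower; inconclusive means repeat tests gave conflicting results; inactive means no significant difference from controls in most replicates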;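 further: slope of initial-normalized fluorescence between seconds 10 and 20 after thallium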
HEK293 Tl flux2: acts in parental HEK cells, second KCC2 counter-screen. shares compounds with KCC2 mod. HEK293 parental, thallium flux FluoZin-2 fluorescence slope. thallium flux slope at 10 µM. actives 33% (n = 3,700). AID 1718;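 active means thallium flux slope above the same plate's solvent-control mean plus 3 SD in both duplicate wells; inconclusive means duplicate wells that disagreed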;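 further: run without ouabain in cells lacking the KCC2 cotransporter; slope of fluorescence scaled to its starting value between 10 and 20 s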
* = called active by the depositor.

Screening COc1cccc(CC2(CO)CCCN(Cc3ccc(C)s3)C2)c1 (centres undefined) returned KCNQ1 pot inactive, KCNK3 block inactive, KCNK9 inh inactive, KCNQ1 inh inactive, KCC2 mod -0.262 and hERG rescue -4.5.
O=C(C1CCC(CNc2nc(=S)[nH]c3ccccc23)CC1)N1CCN(c2ccc(F)cc2)CC1 (centres undefined) was read as KCNQ1 pot inactive, KCNK3 block inactive, KCNK9 inh inactive, KCNQ1 inh inactive, KCC2 mod -7.52*, hERG rescue -6.2, KCC2 sec1 0.00511, KCC2 bumet counter 0.00462, KCC2 sec2 0.022*, HEK counter1 0.006*, KCC2 retest ouab 0.0104* and HEK293 Tl flux2 0.00874.
Screening O=C(Cn1c(=O)sc2ccccc21)Nc1ccccc1 returned KCNQ1 pot inactive, KCNK3 block inactive, KCNK9 inh inactive, KCNQ1 inh inactive, KCC2 mod 6.75*, hERG rescue -6.8, KCC2 sec1 0.00639, KCC2 bumet counter 0.00443, KCC2 sec2 0.0331, HEK counter1 0.00779, KCC2 retest ouab 0.0196 and HEK293 Tl flux2 0.0101.
Screening Cc1cccc(NC(=O)c2ccccc2[N+](=O)[O-])n1 returned KCNQ1 pot inactive, KCNK3 block inactive, KCNK9 inh inactive, KCNQ1 inh inactive and hERG rescue -9.2.
COc1ccc(CC(=O)Oc2cc(C)ccc2C)cc1 was read as KCNQ1 pot inactive, KCNK3 block inactive, KCNK9 inh inactive, KCNQ1 inh inactive and hERG rescue -1.6.
`CCOC(=O)C1=C(CC)Nc2ccccc2N=C1NC(=O)CCNC(C)=O` gave KCNQ1 pot inactive, KCNK3 block inactive, KCNK9 inh inactive, KCNQ1 inh inactive, KCC2 mod -0.97 and hERG rescue -4.2.
Screening Cc1cc2nnc(SCC(=O)Nc3cc(S(=O)(=O)N4CCOCC4)ccc3Cl)n2c2ccccc12 returned KCNQ1 pot inactive, KCNK3 block inactive, KCNK9 inh inactive, KCNQ1 inh inactive, KCC2 mod -4.7*, hERG rescue 0.2, KCC2 sec1 0.00573, KCC2 bumet counter inconclusive, KCC2 sec2 0.0236*, HEK counter1 0.00571*, KCC2 retest ouab 0.0131* and HEK293 Tl flux2 0.00819*.
Screening Nc1c(N(Cc2ccccc2)C(=O)COc2ccc([N+](=O)[O-])cc2)c(=O)[nH]c(=O)n1Cc1ccccc1 returned KCNK3 block inactive.
For CC(C)N1C(=O)S/C(=C/c2ccccc2OCc2ccc(C(=O)O)cc2)C1=O the results were KCNQ1 pot inactive, KCNK3 block inactive, KCNK9 inh inactive, KCNQ1 inh inactive, KCC2 mod -4.69*, hERG rescue -21.2, KCC2 sec1 0.00644, KCC2 bumet counter 0.00473, KCC2 sec2 0.0244*, HEK counter1 0.00638, KCC2 retest ouab 0.0137* and HEK293 Tl flux2 0.0088.
COc1cccc(NC(=O)COC(=O)Cn2c(C)csc2=O)c1 was read as KCNK3 block inactive.
COc1cccc(C(=O)NCCC(=O)NCc2cc(=O)n(C)c(=O)n2C)c1 was read as KCNQ1 pot inactive, KCNK3 block inactive, KCNK9 inh inactive, KCNQ1 inh inactive and hERG rescue -8.2.
Cc1ccc(-n2c(C)cc(-c3csc(N)n3)c2C)cc1 was read as KCNQ1 pot inactive, KCNK3 block inactive, KCNK9 inh inactive, KCNQ1 inh inactive, KCC2 mod -3.19*, hERG rescue -11.5, KCC2 sec1 0.0086, KCC2 bumet counter 0.00625, KCC2 sec2 0.0355, HEK counter1 inconclusive, KCC2 retest ouab 0.0194 and HEK293 Tl flux2 0.0116.
CCC1=NN(C(=O)COc2ccccc2)C(O)(c2ccncc2)C1 (centres undefined) was read as KCNQ1 pot inactive, KCNK3 block inactive, KCNK9 inh inactive, KCNQ1 inh inactive, KCC2 mod 0.0286 and hERG rescue -1.0.
`Cc1ccc(NC(=O)c2cc3cccc([N+](=O)[O-])c3[nH]2)cc1` gave KCNQ1 pot inactive, KCNK3 block inactive, KCNK9 inh inactive, KCNQ1 inh inactive, KCC2 mod 0.299 and hERG rescue -10.3.
Screening CC(=O)NNC(=O)c1sc(=S)n2c1[nH]c(=O)c1sccc12 returned KCNQ1 pot inactive, KCNK3 block inactive, KCNK9 inh inactive, KCNQ1 inh inactive, KCC2 mod 8.19*, hERG rescue -10.1, KCC2 sec1 0.00759, KCC2 bumet counter 0.0103*, KCC2 sec2 0.0278, HEK counter1 0.0121*, KCC2 retest ouab inconclusive and HEK293 Tl flux2 0.0118*.
O=C(CCS(=O)(=O)c1ccc(Br)cc1)NCCC1=CCCCC1 was read as KCNQ1 pot inactive, KCNK3 block inactive, KCNK9 inh inactive, KCNQ1 inh inactive and hERG rescue -3.1.
Cc1nc2ccc(NS(=O)(=O)c3c(F)cc(F)cc3Br)cc2s1 was read as KCNK3 block inactive.
`O=C(NC(=S)Nc1ccccc1O)c1ccc(Cl)cc1Cl` gave KCNQ1 pot inactive, KCNK3 block inactive, KCNK9 inh inactive, KCNQ1 inh inactive, KCC2 mod 5.25*, hERG rescue -9.9, KCC2 sec1 0.00744, KCC2 bumet counter 0.0128*, KCC2 sec2 0.0326, HEK counter1 0.013*, KCC2 retest ouab inconclusive and HEK293 Tl flux2 0.0133*.

From PubChem
